From ChEMBL document CHEMBL1151959, “Identification and biological evaluation of a series of 1H-benzo[de]isoquinoline-1,3(2H)-diones as hepatitis C virus NS5B polymerase inhibitors” (J Med Chem, 2009)
pEC50, pIC50: −log10 of the molar value. ≈ marks a conversion by molar mass, not a printed value. Values belong to the compound of their own block, whether it stands above or below them. Calls of active or inactive are those of the source. The calls are words filed in the database; no cut-off is given here.

Legend:
Hepatitis C virus [1] = assay: Antiviral activity against HCV1b Con1 infected in human Huh7 cells by replicon cell-ELISA assay; details: isolate Con1, Huh-7
Hepatitis C virus [2] = assay: Antiviral activity against HCV1b BK infected in human Huh7 cells by replicon cell-ELISA assay; details: Huh-7
[3] = Solubility of the compound; format: physicochemical
[4] = tested on: Hepatitis C virus (isolate BK); assay: Inhibition of HCV1b BK NS5B Cdelta21 RNA dependent RNA polymerase in pre-elongation phase assessed as residual activity at 1 uM to 0.1 nM preincubated for 5 mins with polyA oligoU18 RNA in room temperature in presence of heparin
Method in brief: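 Single-cycle conditions: ΔC21-1b enzyme and polyA/oligoU18 RNA preincubated 5 min, then compound added from 0.1 nM to 1 μM. Elongation started with 3H-UTP plus heparin (50 ng/μL) to trap free enzyme. Residual polymerase activity measured.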

[5] = Lipophilicity, log D of the compound; format: physicochemical; details: octanol/water
[6] = Cytotoxicity against human HuH7 cells by MTT assay; format: cell-based; details: Huh-7 cells
[7] = Inhibition of HCV2a.4 NS5B Cdelta21 RNA dependent RNA polymerase; design: species or system Hepacivirus hominis, 2a.4
Genome polyprotein = Genome polyprotein (GB virus-B, UniProt Q69422); assay: Inhibition of Hepatitis GB virus B NS5B RNA dependent RNA polymerase
[8] = tested on: Hepatitis C virus (isolate BK); assay: Inhibition of HCV1b BK NS5B Cdelta21 RNA dependent RNA polymerase in pre-elongation phase assessed as residual enzyme activity at 1 uM preincubated for 120 mins with polyA oligoU18 RNA in room temperature
Method in brief: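 Preincubation time course: ΔC21-1b enzyme and polyA/oligoU18 RNA preincubated 0 to 120 min before adding compound at 1 μM. Residual polymerase activity measured.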

[9] = tested on: Hepatitis C virus (isolate BK); assay: Inhibition of HCV1b BK NS5B Cdelta21 RNA dependent RNA polymerase in pre-elongation phase assessed as residual enzyme activity at 6.4 uM to 3 nM preincubated for 15 mins with polyA oligoU18 RNA in room temperature
Method in brief: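 ΔC21-1b polymerase (20 nM) with polyA/oligoU18 RNA, preincubated 15 min at room temperature before compound addition or not preincubated. Compound titrated 3 nM to 6.4 μM. Residual activity measured.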

[10] = Volume of distribution at steady state in rat at 3 mg/kg, iv; format: ADME, organism-based; design: dose 3 mg/kg, route intravenous; details: in vivo, read-out: Vdss
[11] = Clearance in rat at 3 mg/kg, iv; format: ADME, organism-based; design: dose 3 mg/kg, route intravenous; details: in vivo
[12] = Inhibition of HCV2b.2 NS5B Cdelta21 RNA dependent RNA polymerase; design: species or system Hepacivirus hominis, 2b.2
Method in brief: (§1)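 Truncated ΔC21 NS5B RdRp from the HCV genotype 1b BK strain or the genotype 2b 2b.2 strain. Values are the mean of two or more experiments, with SD within 30% of the mean.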

[13] = Elimination half life in rat at 3 mg/kg, iv; format: ADME, organism-based; design: dose 3 mg/kg, route intravenous; details: in vivo
[14] = Cmax in rat at 3 mg/kg, po after 0.7 hrs; format: ADME, organism-based; design: dose 3 mg/kg, route oral; details: in vivo
[15] = Inhibition of DNA polymerase 1 Klenow fragment
[16] = Inhibition of HCV1a RB5 NS5B Cdelta21 RNA dependent RNA polymerase; design: species or system Hepatitis C virus subtype 1a
[17] = Inhibition of HIV reverse transcriptase; design: species or system Human immunodeficiency virus
[18] = Inhibition of Bovine viral diarrhea virus 1 RNA-dependent RNA polymerase
Hepatitis C virus [19] = assay: Antiviral activity against HCV1b BK infected in human H2B2 cells expressing HEPREP 2b replicon by cell-ELISA assay
[20] = Inhibition of HCV6a NS5B Cdelta21 RNA dependent RNA polymerase; design: species or system Hepatitis C virus subtype 6a
Method in brief: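 Purified ΔC21-truncated NS5B RNA-dependent RNA polymerase from HCV genotype 6a, run alongside enzymes from the other major genotypes. Each value is the mean of two or more separate experiments, with SD within ±30% of the mean.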

[21] = Oral bioavailability in rat at 3 mg/kg; format: ADME, organism-based; details: in vivo
[22] = Inhibition of HCV3a.7 NS5B Cdelta21 RNA dependent RNA polymerase; design: species or system Hepacivirus hominis, 3a.7
Hepatitis C virus [23] = assay: Antiviral activity against HCV H77-1a infected in human Huh7 cells by replicon cell-ELISA assay; details: genotype 1a H77, Huh-7
[24] = AUC in rat at 3 mg/kg, po; format: ADME, organism-based; design: dose 3 mg/kg, route oral; details: plasma
Method in brief: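 Single oral dose of 3 mg/kg given to rats. Compound concentrations were measured in plasma, and AUC was taken from the plasma exposure after oral dosing. The same rat study also included an iv administration arm.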

[25] = Inhibition of HCV4a NS5B Cdelta21 RNA dependent RNA polymerase; design: species or system Hepatitis C virus subtype 4a
Hepatitis C virus [26] = assay: Antiviral activity against HCV 2b.2 infected in human Huh7 cells by replicon cell-ELISA assay; details: 2b.2, Huh-7
[27] = Inhibition of HCV1b BK NS5B Cdelta21 RNA dependent RNA polymerase; design: species or system Hepatitis C virus (isolate BK); method in brief: as §1
Hepatitis C virus [28] = assay: Antiviral activity against HCV1b Con1 infected in human Huh7 clone HBI10A cells expressing HEPREP 1b replicon by cell-ELISA assay; format: functional, organism-based, Hepacivirus hominis; details: isolate Con1, Huh-7
[29] = target: RNA-directed RNA polymerase (Hepacivirus hominis, UniProt O39930, M414T); assay: Inhibition of HCV1b BK NS5B Cdelta21 RNA dependent RNA polymerase Palm site 1 and 2 M414T mutant; design: species or system Hepatitis C virus (isolate BK)
[30] = target: RNA-directed RNA polymerase (Hepacivirus hominis, UniProt O39930, M423K); assay: Inhibition of HCV1b BK NS5B Cdelta21 RNA dependent RNA polymerase Thumb site 2 M423K mutant; design: species or system Hepatitis C virus (isolate BK)
[31] = Inhibition of HCV1b BK NS5B Cdelta21 RNA dependent RNA polymerase Thumb site 2 R501E mutant; design: species or system Hepatitis C virus (isolate BK)
[32] = target: RNA-directed RNA polymerase (Hepacivirus hominis, UniProt O39930, P495A); assay: Inhibition of HCV1b BK NS5B Cdelta21 RNA dependent RNA polymerase Thumb site 1 P495A mutant; design: species or system Hepatitis C virus (isolate BK)

SMILES: O=C1c2cccc3c(NCCO)ccc(c23)C(=O)N1c1cccc(Br)c1
pEC50 (Hepatitis C virus [1]): 5.19 | pEC50 (Hepatitis C virus [2]): 5.34 | solubility [3]: 0.44 µg/mL (≈ 1.07 µM) | Activity [4]: Active | logD [5]: 3.45 | CC50 [6]: 76000 nM | pIC50 [7]: 6.11 | pIC50 (Genome polyprotein): < 4.30 | Activity [8]: inactive | Activity [9]: inactive | Vd [10]: 1.1 L/kg | clearance [11]: 12 mL/min/kg | pIC50 [12]: 6.74 | half-life [13]: 42 min | Cmax [14]: 4 µM | pIC50 [15]: < 4.30 | pIC50 [16]: 7.19 | pIC50 [17]: < 4.30 | pIC50 [18]: < 4.30 | pEC50 (Hepatitis C virus [19]): 4.96 | pIC50 [20]: 6.31 | bioavailability [21]: 83% | pIC50 [22]: 6.12 | pEC50 (Hepatitis C virus [23]): 5.33 | AUC [24]: 9.7 µM·h | pIC50 [25]: 6.27 | pEC50 (Hepatitis C virus [26]): 4.95

pIC50 [12]: 6.73 | pIC50 [27]: 7.54
SMILES: CCNc1ccc2c3c(cccc13)C(=O)N(c1cccc(Br)c1)C2=O

pIC50 [12]: 5.74 | pIC50 [27]: 6.30
SMILES: CN(CCO)c1ccc2c3c(cccc13)C(=O)N(c1cccc(Br)c1)C2=O

pEC50 (Hepatitis C virus [28]): 5.72 | pIC50 [12]: 6.92 | pIC50 [27]: 7.52
SMILES: O=C1c2cccc3c(NC4CCNCC4)ccc(c23)C(=O)N1c1cccc(Br)c1
CC50 [6]: 3500 nM

pIC50 [12]: 6.52 | pIC50 [27]: 6.72
SMILES: Nc1ccc2c3c(cccc13)C(=O)N(c1cccc(Br)c1)C2=O

pIC50 [12]: 6.91 | pIC50 [27]: 7.62
SMILES: COCCNc1ccc2c3c(cccc13)C(=O)N(c1cccc(Br)c1)C2=O

pEC50 (Hepatitis C virus [28]): 5.70 | pIC50 [12]: 6.40 | pIC50 [27]: 6.89
SMILES: CNCCNc1ccc2c3c(cccc13)C(=O)N(c1cccc(Br)c1)C2=O
CC50 [6]: 1500 nM

pEC50 (Hepatitis C virus [28]): < 4.30 | pIC50 [12]: < 4.30 | pIC50 [27]: 5.80
SMILES: NS(=O)(=O)c1cccc(N2C(=O)c3cccc4c(NCCO)ccc(c34)C2=O)c1
CC50 [6]: > 50000 nM

pIC50 [12]: < 4.30 | pIC50 [27]: < 4.30
SMILES: OCCNc1ccc2c3c(cccc13)CN(c1cccc(Br)c1)C2

pEC50 (Hepatitis C virus [28]): 4.96 | pIC50 [12]: 7.05 | pIC50 [27]: 6.89
SMILES: CC(C)CNc1ccc2c3c(cccc13)C(=O)N(c1cccc(Br)c1)C2=O
CC50 [6]: > 50000 nM

pEC50 (Hepatitis C virus [28]): 5.66 | pIC50 [12]: 7.37 | pIC50 [27]: > 7.85
SMILES: O=C1c2cccc3c(NC4CCN(Cc5ccccc5)CC4)ccc(c23)C(=O)N1c1cccc(Br)c1
CC50 [6]: 5200 nM

pIC50 [12]: < 4.30 | pIC50 [27]: < 4.30
SMILES: O=C1c2cccc3cccc(c23)C(=O)N1c1cccc(Br)c1

pIC50 [12]: 5.46 | pIC50 [27]: 6.07
SMILES: O=C1c2ccc(NCCO)c3cccc(c23)CN1c1cccc(Br)c1

SMILES: CC(C)N(c1cc(-c2ccccc2)sc1C(=O)O)C(=O)[C@H]1CC[C@H](C)CC1
pIC50 [29]: 7.80 | CC50 [6]: > 50000 nM | pEC50 (Hepatitis C virus [28]): 5.85 | pIC50 [12]: < 5.00 | pIC50 [30]: < 6.30 | pIC50 [27]: 8.05 | pIC50 [31]: 7.00 | pIC50 [32]: 7.40

pEC50 (Hepatitis C virus [28]): < 4.30 | pIC50 [12]: 6.92 | pIC50 [27]: 7.18
SMILES: O=C1c2cccc3c(NC4CCCCC4)ccc(c23)C(=O)N1c1cccc(Br)c1
CC50 [6]: > 50000 nM

pEC50 (Hepatitis C virus [28]): 5.42 | pIC50 [12]: 6.96 | pIC50 [27]: 7.38
SMILES: O=C1c2cccc3c(N[C@H]4CC[C@@H](C(=O)O)CC4)ccc(c23)C(=O)N1c1cccc(Br)c1
CC50 [6]: > 50000 nM

pIC50 [12]: < 4.30 | pIC50 [27]: 5.77
SMILES: O=C1c2cccc3c(NCCO)ccc(c23)C(=O)N1c1ccccc1
